Results reported in PubChem BioAssay.
Activity calls are given as the source filed them.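 How the source made its calls, unless noted: active means NADPH fluorescence slope more negative than the mean of all samples by about 3 SD, 99.7% confidence; inactive means the rest.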

What was measured:
[1] = inhibitors of TNFa-induced NFkB p65 translocation, primary screen, imaging, HUVEC, MLSMR starter and 10KST1 sets (AID 438;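 active means inhibition above 20% together with a positive visual image hit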;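 further: compound added about 3h40 before a 20 min TNFalpha stimulation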;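 on inhibition: signal is the nuclear over cytoplasmic p65 intensity ratio per well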); conditions: HUVEC TNFa-induced p65 nuclear translocation; cell count: measured here: nuclei count (cytotoxicity indicator), at 2.08 µM; inhibition: at 2 µM, stronger effect = higher value, 0% TNFa-plus-vehicle, 100% no-TNFa wells
[2] = reduction of polyQ htt aggregates in cells – imaging, exon1htt(103Q)mCFP cells, high-content imaging, primary screen (AID 483;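 active means visual image review flags a hit and inhibition of aggregation exceeds 20%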;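 further: compound exposure lasted 3 days before fixation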;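 on nuclei count: percent of the per-plate median nuclei count of sample wells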); conditions: exon1htt(103Q)mCFP cell line, aggregate imaging, at 2 µM; inhibition of aggregation: stronger effect = higher value; nuclei count: measured here: cell count, toxicity
[3] = endothelial E-selectin expression blockers – imaging, HUVEC, immunofluorescence, MLSMR starter and 10KST1 sets, primary screen (AID 487;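 active means visually confirmed hit in the image check and inhibition above 20%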;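 on inhibition: signal is fraction of cell area covered by stained E-selectin grains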;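 on nuclei count: 100% = median nuclei count of all wells on the same plate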); conditions: HUVEC TNFalpha-induced E-selectin immunofluorescence imaging, at 2 µM; inhibition: stronger effect = higher value; nuclei count: measured here: cell number, toxicity
[4] = target: Voltage-gated potassium channel subunit beta-2 (Rattus norvegicus) (UniProt P62483); test: inhibitors of rat Kvbeta2 reductase activity – biochemical, NADPH fluorescence, primary screen (AID 622;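 active means fluorescence slope higher than the sample average by over 3 SD, cut at about -0.22 in these data, passing the limit was not always enough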;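 further: slope of raw intensity against log time taken from 70 to 1610 s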); conditions: recombinant KvBeta, 4-cyanobenzaldehyde reduction, at 10 µM, stronger effect = higher value
Voltage-gated potassium channel subunit beta-2 (Rattus norvegicus), sequence (P62483 whole entry, looked up): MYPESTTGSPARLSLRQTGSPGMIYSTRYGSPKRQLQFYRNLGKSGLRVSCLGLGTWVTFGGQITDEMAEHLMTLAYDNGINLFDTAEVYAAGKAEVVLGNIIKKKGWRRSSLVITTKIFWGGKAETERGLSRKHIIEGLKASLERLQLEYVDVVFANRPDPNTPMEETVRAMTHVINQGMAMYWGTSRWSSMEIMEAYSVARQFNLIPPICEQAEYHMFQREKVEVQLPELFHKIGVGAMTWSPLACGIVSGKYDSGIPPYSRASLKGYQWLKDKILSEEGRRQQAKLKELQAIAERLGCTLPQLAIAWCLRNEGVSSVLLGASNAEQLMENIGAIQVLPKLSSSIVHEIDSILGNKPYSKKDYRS

[5] = target: Voltage-gated potassium channel subunit beta-2 (Rattus norvegicus) (UniProt P62483); test: enhancers of rat Kvbeta2 NADPH turnover – biochemical, NADPH fluorescence, primary screen (AID 623); conditions: Recombinant KvBeta, NADPH fluorescence decrease slope, 10 min; at 10 µM; stronger effect = lower value;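 further: fluorescence intensity change per second fitted from 20 to 320 s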
[6] = target: Muscarinic acetylcholine receptor M4 (Homo sapiens) (UniProt P08173); test: M4-linked GIRK flux change, two-sided – cell-based, HEK293 M4/GIRK, thallium flux, BTC-AM, M4 allosteric agonist project, primary screen (AID 625;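 active means fluorescence slope after compound addition differing from the mean of all tested samples at 99.7% confidence, mostly higher but some lower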;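 further: thallium influx through GIRK channels coupled to M4 in HEK293 cells with BTC-AM dye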); conditions: at 10 µM, actives lie on both sides
Muscarinic acetylcholine receptor M4 (Homo sapiens), sequence (P08173 whole entry, looked up): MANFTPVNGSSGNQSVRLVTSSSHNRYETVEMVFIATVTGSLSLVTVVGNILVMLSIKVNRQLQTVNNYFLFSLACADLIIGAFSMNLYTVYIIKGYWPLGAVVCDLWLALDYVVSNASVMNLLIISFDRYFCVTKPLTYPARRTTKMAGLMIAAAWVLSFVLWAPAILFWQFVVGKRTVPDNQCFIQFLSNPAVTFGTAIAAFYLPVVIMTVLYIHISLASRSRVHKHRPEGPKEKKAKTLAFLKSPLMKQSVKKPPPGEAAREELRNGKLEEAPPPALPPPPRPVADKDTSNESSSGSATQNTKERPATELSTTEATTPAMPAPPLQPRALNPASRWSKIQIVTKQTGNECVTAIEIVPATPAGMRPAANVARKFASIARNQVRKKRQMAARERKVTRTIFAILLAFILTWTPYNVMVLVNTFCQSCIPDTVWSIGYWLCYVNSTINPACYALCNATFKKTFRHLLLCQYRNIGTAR
In short: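 assay system = HEK293 cells with M4 receptor and GIRK channels | medium = pH 7.3 thallium assay buffer | doses = 10 µM final, single point | timing = cells overnight at 37 °C, BTC-AM loading 1 h, reads 2 min total | signal = BTC-AM fluorescence, 1 Hz kinetic reads | read-out = post-addition slope, 15–24 s, of baseline-normalized fluorescence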

[7] = blockers of RIG-like receptor reporter activation – cell-based, Sendai virus stimulus, luciferase, 10K MLSCN set, TLR/RLR signaling modifier project, primary screen (AID 602276;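 active means inhibition at or above 50% at 10 µM; inactive means inhibition below 50%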;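 further: firefly luciferase from ISG56 promoter only with Renilla not read in this screen; 0% = Sendai virus plus DMSO and 100% = medium plus DMSO without virus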); conditions: HEK293 RL24 IRF3 luciferase reporter, at 10 µM, stronger effect = higher value
[8] = TLR3 IRF3 reporter activation blockers – cell-based, poly I:C stimulus, luciferase, 10K MLSCN set, primary screen (AID 602277;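 active means inhibition of the reporter signal at or above 50%; inactive means inhibition below 50%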); conditions: HEK293-TLR3 RL24 IRF3 luciferase reporter, at 10 µM, stronger effect = higher value

Structure (SMILES)	cell count [1]	inhibition [1]	inhibition of aggregation [2]	nuclei count [2] [%]	inhibition [3]	nuclei count [3] [%]	fluorescence slope [4]	NADPH fluorescence slope [5]	fluorescence slope [6]	inhibition [7]	inhibition [8]
COCc1cc(C)c2c(N)c(C#N)sc2n1	549	2.2% (inactive)	-26% (inactive)	60.8	22.2% (inactive)	108	-0.324 (inactive)	2.3e-06 (inactive)	0.00504 (inactive)	-19.7% (inactive)	-33.5% (inactive)
COc1ccc(-c2noc(CN3C(=O)c4ccccc4C3=O)n2)cc1	551	8.9% (inactive)	4.4% (inactive)	90.5	-19.9% (inactive)	108	-0.551 (inactive)	-4.8e-05 (inactive)	0.00296 (inactive)	0.341% (inactive)	-2.38% (inactive)
COC(=O)c1[nH]c2cccc(C)c2c1NC(=O)CN1CCCc2ccccc21	279	6.2% (inactive)	22.8% (inactive)	94	-47.3% (inactive)	100	-0.45 (inactive)	6.4e-05 (inactive)	0.00793 (inactive)	2.04% (inactive)	20% (inactive)
COc1cc(NC(=O)c2cc(OC)c(OC)c(OC)c2)c(OC)cc1NC(=O)CN1CCCCC1	700	-11.1% (inactive)	12.2% (inactive)	115	-14.6% (inactive)	115	-0.309 (inactive)	-3.3e-05 (inactive)	0.00436 (inactive)	3.03% (inactive)	-8.31% (inactive)
CCn1c(SCC(N)=O)nc2c1c(=O)n(C)c(=O)n2C	226	4.9% (inactive)	20.7% (inactive)	80.1	-57.2% (inactive)	152	-0.422 (inactive)	2.5e-05 (inactive)	0.00578 (inactive)	17.5% (inactive)	21.1% (inactive)
Cc1ccc(N2CCN(C(=O)c3ccccc3Br)CC2)c(C)c1	655	-20.4% (inactive)	0% (inactive)	91.9	-13.4% (inactive)	101	-0.532 (inactive)	5.2e-06 (inactive)	0.00352 (inactive)	15.2% (inactive)	23.3% (inactive)
CCCn1c(NC(=O)C2COc3ccccc3O2)nc2ccccc21 (configuration not stated)	496	1% (inactive)	-4.8% (inactive)	98.3	-56% (inactive)	102	-0.467 (inactive)	0.000114 (inactive)	0.00578 (inactive)	15.8% (inactive)	17.5% (inactive)
